# Bioassay records as filed in PubChem BioAssay.
# An excerpt weighted towards active compounds, which were near 3.8% of everything screened.
# KCNQ1 act – potentiates or activates the human KCNQ1 potassium channel; B-score at 10 µM; CHO-K1 KCNQ1, thallium flux FluxOR fluorescence; active compounds read high; P51787; 0.35% of 310,000 active;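 active means fluorescence ratio B-score, a plate-corrected score, at least three library SD, with initial intensity B-score within 5 SD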
#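 System: Stable KCNQ1 CHO-K1 line | Incubation: 90 min dye loading and 20 min compound exposure, both at room temperature | Measure: Ratio B score | Medium: Assay buffer for compound exposure, DMSO matched across wells | Compound dosing: Single-concentration screen | Probe or stimulus: K+/Tl+ depolarizing stimulus | Measured by: Kinetic FluxOR fluorescence, 10 s baseline plus 110 s post-stimulus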
# KCNK9 inh – blocks the human KCNK9 two-pore domain potassium channel; 1.2% of 310,000 active; AID 488922; HEK293 KCNK9, FluxOR thallium flux fluorescence; active compounds read low; B-score at 10 µM;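 active means ratio B-score over 3 SD below the library mean, with starting fluorescence within 5 SD of its mean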;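 further: negative B-score means less thallium flux so channel inhibition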
# hERG protect – compounds protecting human hERG from proarrhythmic drug block. CHO-hERG, FluxOR thallium flux, dofetilide IC70 present. Q12809. activation (rescue from dofetilide block), less the hit threshold, % at 10 µM. 0.51% of 310,000 active;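 active means activation above the mean of controls blocked by dofetilide plus 5 SD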;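 further: thallium influx through hERG after potassium depolarization seen as dye fluorescence rise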
# KCNK3 block – human KCNK3 channel inhibition, primary screen; CHO-KCNK3 thallium flux, FluxOR fluorescence; active compounds read low; O14649; 0.84% of 340,000 active; B-score at 10 µM; AID 602410;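 active means B-score under library mean minus 4 SD, starting fluorescence ratio at most library mean plus 5 SD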;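 further: more negative B-score means stronger inhibition of thallium flux through KCNK3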
# Target sequence (O14649 whole entry, looked up): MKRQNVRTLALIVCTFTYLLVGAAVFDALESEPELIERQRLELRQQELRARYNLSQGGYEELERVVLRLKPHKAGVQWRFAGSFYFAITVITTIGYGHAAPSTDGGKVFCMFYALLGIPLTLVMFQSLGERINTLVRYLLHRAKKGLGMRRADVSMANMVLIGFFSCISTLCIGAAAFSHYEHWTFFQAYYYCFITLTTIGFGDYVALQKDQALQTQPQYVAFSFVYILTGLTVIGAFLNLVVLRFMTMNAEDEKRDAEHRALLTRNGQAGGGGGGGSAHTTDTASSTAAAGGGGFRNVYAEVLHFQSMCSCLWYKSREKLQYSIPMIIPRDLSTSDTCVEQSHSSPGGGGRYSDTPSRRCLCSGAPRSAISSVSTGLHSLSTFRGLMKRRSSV
# KCNQ1 block – inhibitors of human KCNQ1 potassium channel | AID 2642 | P51787 | B-score at 10 µM | CHO-K1 KCNQ1, FluxOR thallium flux fluorescence; active compounds read high | 1.3% of 310,000 active;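 active means compounds whose thallium flux B-score, printed positive for inhibition, exceeds three library SD while starting fluorescence stays within three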;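 further: channel opened by potassium depolarization with thallium stimulus after 20 min compound exposure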
# Kir21 inh – Kir2.1 (mouse) channel inhibition; P35561; HEK293-Kir2.1, FluxOR thallium flux fluorescence; active compounds read low; B-score at 10 µM; 0.85% of 310,000 active;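 active means fluorescence ratio B-score at or below minus 3 SD of library scores, with starting-brightness B-score within 2 SD, cut at about -4.2 in these data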;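 further: channel flux triggered by added potassium and thallium sulfate stimulus; B-score of peak minus minimum fluorescence over baseline after thallium stimulus; more negative B-score means stronger Kir2.1 block with less thallium influx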
# KCNQ1 inh valid – reconfirmed blocker of the human KCNQ1 potassium channel | 93% of 1,600 active | shares compounds with KCNQ1 block | KCNQ1 cell line, FluxOR thallium flux fluorescence | inhibition, % at 10 µM;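 active means primary screen active, with duplicate mean exceeding buffer control mean plus 3 SD of buffer wells, cut at about 28% in these data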
# CHO KCNQ1 ctr – activity in parental CHO cells lacking KCNQ1; shares compounds with KCNQ1 block; parental CHO-K1, FluxOR thallium flux fluorescence ratio; active compounds read low; zero means no signal rise above baseline; fluorescence ratio (Tl flux) at 10 µM; 21% of 1,600 active; AID 588366;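 active means mean of duplicate thallium-flux fluorescence ratios in parental host cells more than 5 SD below the buffer control mean, cut at about 0.38 in these data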;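 further: ratio is peak minus minimum fluorescence divided by baseline fluorescence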
# KCNQ1 ephys val – human KCNQ1 inhibition validated by electrophysiology | KCNQ1-CHO cells, automated patch clamp current | 20% of 490 active | calls only at 10 µM | AID 624120 | shares compounds with KCNQ1 block;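 active means KCNQ1 current drop exceeding 3 SD of negative control wells, seen in both duplicate runs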;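 further: steady state current during a 2 s step from -80 to +40 mV; negative values mean current inhibition and positive values mean potentiation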
# KCNQ2 inh – selectivity of KCNQ1 inhibitors: inhibition of rat KCNQ2 channel. shares compounds with KCNQ1 block. 71% of 1,600 active. inhibition, % at 10 µM. KCNQ2 cells, FluxOR thallium flux fluorescence. AID 651746;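 active means mean percent inhibition of the KCNQ2 thallium signal more than 5 SD above the buffer-only control wells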;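 further: KCNQ2 expressed in CHO cells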
# KCNQ1-KCNE1 inh – human KCNQ1/KCNE1 inhibition in KCNQ1 specificity screen; shares compounds with KCNQ1 block; KCNQ1/KCNE1 cells, FluxOR thallium flux fluorescence; inhibition, % at 10 µM; 77% of 1,600 active; AID 652147;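 active means mean percent inhibition of duplicate wells above the buffer-only control mean plus 3 SD of those controls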
# Numbers stand for hits; 0 = inactive; - = no result given; + = active, no number.
SMILES,KCNQ1 act,KCNK9 inh,hERG protect,KCNK3 block,KCNQ1 block,Kir21 inh,KCNQ1 inh valid,CHO KCNQ1 ctr,KCNQ2 inh,KCNQ1-KCNE1 inh,others
C=CCn1c(N/N=C/c2ccc(O)cc2)nc2ccccc2c1=O,0,0,0,0,0,0,-,-,-,-,
Cn1c(=O)c2[nH]c(-c3ccccc3)c(O)c2n(C)c1=O,0,0,0,0,7,0,45,0,0,91%,
COc1ccc(Nc2nc(-c3cc4cccc(OC)c4oc3=O)cs2)cc1,0,0,0,0,0,0,-,-,-,-,
Cc1ccc(S(=O)(=O)NC(=O)c2cc(C)n(-c3ccc(N(C)C)cc3)c2C)cc1,0,0,0,0,6,0,30,0,0,0,
CCCCOc1cccc(C2/C(=C(\O)c3ccc4c(c3)OCCO4)C(=O)C(=O)N2CCN2CCOCC2)c1 (stereo unspecified),0,0,0,0,0,0,-,-,-,-,
COCCNC(=S)N(CCO)Cc1cc2cc3c(cc2[nH]c1=O)OCO3,0,0,0,0,0,0,-,-,-,-,
O=c1c2cc(Cl)ccc2nc(-c2ccccc2Cl)n1O,0,0,0,0,0,0,-,-,-,-,
O[C@@H](c1cc(C(F)(F)F)nc2c(C(F)(F)F)cccc12)[C@H]1CCCCN1,0,0,0,0,0,0,-,-,-,-,
CCCCc1ccc(N/C(N)=N/c2nc(C)cc(C)n2)cc1,0,0,0,0,11,-5.2,96,0,66%,0,KCNQ1 ephys val=+
O=S(=O)(Nc1c(O)ccc2ccccc12)c1ccc(F)cc1,0,0,0,0,10,0,42,0,0,55%,
CN(Cc1ccc(Cl)cc1Cl)C(=O)c1cccc(S(=O)(=O)N2CCN(c3ccccc3)CC2)c1,0,0,0,0,6,0,92,0,90%,68%,KCNQ1 ephys val=0
CCCOC(=O)C(C)n1cnc2scc(-c3ccc(C)cc3)c2c1=O (stereo unspecified),0,0,0,0,9,0,93,0,70%,116%,KCNQ1 ephys val=+
Cc1ccc(Cl)cc1N1CCN(S(=O)(=O)c2ccc3c(c2)OCCO3)CC1,0,0,0,0,7,0,113,0,78%,128%,
CCOC(=O)c1c(CC(C)C)csc1/N=C/C1C(=O)CC(C)(C)CC1=O,0,0,0,0,0,0,-,-,-,-,
Cc1ccc(-c2cc(-c3ccccc3)c(C#N)c(N)n2)o1,0,0,0,0,6,0,34,0,0,48%,
CC(=O)Nc1sc(/C(C#N)=C/c2ccc(Cl)c(Cl)c2)nc1-c1ccc(C)cc1,0,0,0,0,16,0,+,0.23,0,0,
CC(=O)c1ccc(N2CCN(S(=O)(=O)c3cc4[nH]c(=O)c(=O)[nH]c4cc3C)CC2)cc1,0,0,0,0,0,0,-,-,-,-,
CC(C)CSC1=NSC2=NC(=O)/C(=C\c3coc4ccccc4c3=O)C(=N)N12,0,0,0,0,25,0,+,0.004,0,0,
CC1CCCCC1NC(=S)Nc1ccc(SC(F)F)cc1 (stereo unspecified),0,0,0,0,7,0,66,0,0,40%,
Cn1cc(/C=C/c2cc[n+](C)cc2)c2cc(F)ccc21,0,0,0,0,0,0,-,-,-,-,
COc1ccc(N(CC(=O)N2CCN(Cc3ccccc3)CC2)S(C)(=O)=O)cc1,0,0,0,0,0,0,-,-,-,-,
